# Assay outcomes: PubChem BioAssay, several laboratories
# Most compounds without a hit are left out; they make up all but 1.3% or so of the library.
# proCasp7 act: counter-screen: procaspase-7 (human) activation. P55210. recombinant procaspase-7, Ac-DEVD-pNA absorbance 405 nm; D23A/D198A/D206A triple mutant, cannot self-cleave; scale: DMSO 0, 5 µM enzyme 100. activation, % at 8.5 µM. 330,000 compounds, 0.093% hits. AID 463210;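 active means percent activation above the screen-wide mean plus 3 SD, cut at about 25% in these data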
# Target sequence (P55210 whole entry D23A/D198A/D206A): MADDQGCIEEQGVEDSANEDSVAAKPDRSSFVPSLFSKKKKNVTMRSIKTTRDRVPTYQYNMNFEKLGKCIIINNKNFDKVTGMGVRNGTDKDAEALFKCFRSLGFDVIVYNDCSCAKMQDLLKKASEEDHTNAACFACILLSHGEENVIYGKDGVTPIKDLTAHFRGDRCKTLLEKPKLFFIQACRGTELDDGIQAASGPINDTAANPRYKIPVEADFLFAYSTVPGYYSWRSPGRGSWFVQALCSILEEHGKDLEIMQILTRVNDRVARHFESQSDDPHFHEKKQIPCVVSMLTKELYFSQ
#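 Assay system – Uncleavable procaspase-7 mutant enzyme · Quantity – 2 µM procaspase-7 mutant as dispensed · Times – 1 h preincubation, 2 h reaction · Dosing – single nominal 8.5 µM compound dose, 0.8% DMSO final · Buffer or medium – Zinc-free 50 mM HEPES buffer, pH 7.4, with NaCl and Triton X-100 · Detection – Epi-absorbance of released pNA at 405 nm, two timepoints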
# Lipid droplet: hepatic lipid droplet formation modulation. AML12 mouse hepatocytes, oleate lipid droplets, BODIPY imaging. inhibition, % at 6.5 µM. 240,000 compounds, 0.4% hits. AID 1656;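 active means lipid droplet intensity inhibited by at least 50%, with more than 500 cells counted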
#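 System: AML12 hepatocytes (mouse). Probe or stimulus: oleic acid at 100 µM to induce lipid droplet formation. Times: overnight treatment with compound plus oleate. Detection: Image-based BODIPY and DAPI two-channel analysis. Evaluation: percent inhibition of filter-corrected integrated lipid droplet intensity per well.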
# proCasp3 act: activators of human procaspase-3 | P42574 | recombinant procaspase-3 D3A, Ac-DEVD-pNA absorbance 405 nm | activation, % at 8.5 µM | 330,000 compounds, 0.11% hits;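 active means activation above the mean of all tested compounds plus 3 SD, cut at about 21% in these data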
# Target sequence (P42574 whole entry D9A/D28A/D175A): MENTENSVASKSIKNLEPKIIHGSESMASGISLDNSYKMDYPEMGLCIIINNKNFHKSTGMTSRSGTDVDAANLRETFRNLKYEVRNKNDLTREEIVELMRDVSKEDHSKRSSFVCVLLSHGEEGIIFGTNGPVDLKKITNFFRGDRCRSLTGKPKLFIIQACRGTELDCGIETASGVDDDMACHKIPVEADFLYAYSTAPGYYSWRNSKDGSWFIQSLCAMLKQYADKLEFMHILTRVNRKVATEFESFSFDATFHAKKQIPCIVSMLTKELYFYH
#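 Assay system – Procaspase-3 D3A mutant, all three cleavage aspartates alanine · Controls – DMSO-only low control, 5 µM PC-3 D3A high control · Schedule – 1 h compound preincubation, 2 h substrate hydrolysis at 25 °C · Signal – 405 nm absorbance of p-nitroaniline, reads at 0 and 120 min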
# GRK2 inh: human GRK2 inhibition via aptamer displacement. P25098. bead flow cytometry, FAM-aptamer displacement from GRK2. inhibition of aptamer binding, % at 10 µM. 330,000 compounds, 0.59% hits. AID 488847;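 active means inhibition of aptamer binding above 40%, roughly 3 SD of noise, on plates passing a quality check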;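 further: median bead fluorescence of bound FAM aptamer so fluorescent compounds give negative values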
# VLA-4 inh: inhibition in a human VLA-4 binding assay | P13612 | VLA-4 expressing cells, ligand binding flow cytometry | inhibition, % (about 7 µM as worked out from the volumes in the protocol) | 330,000 compounds, 0.2% hits; in the data active means inhibition above about 50%
# JMJD2C inh: inhibitors of human GASC-1 (JMJD2C) demethylase; Q9H3R0; GST-JMJD2C(1-420) H3K9me3 demethylation, DELFIA europium; inhibition, % at 2.35 µM; 330,000 compounds, 0.069% hits; AID 2099;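 active means more than half of a compound's replicate wells show inhibition beyond 50%, single wells judged on their own value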;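 further: signal counts dimethyl H3K9 product captured on neutravidin plate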
# Lipid drop inh: confirmation of inhibitors of hepatic lipid droplet formation | 870 compounds, 65% hits | AML12 mouse hepatocytes, BODIPY lipid droplet imaging; droplets induced with 100 µM oleic acid | shares compounds with Lipid droplet | inhibition, % at 5.2 µM | AID 463183;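 active means inhibition of lipid droplet metric at least 50%, with more than 300 cells in each of four replicates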
# AML12 tox img: counter-screen for cytotoxicity in AML12 mouse hepatocytes. shares compounds with Lipid droplet. DAPI nuclear morphology cytotoxicity imaging; active compounds read high; cells fed 100 µM oleate overnight. z-score at 5 µM. 870 compounds, 3% hits; in the data active means z-score above about 6.3;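 further: compound exposure lasted overnight at 37 °C before fixation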
# AML12 tox ATP: confirmation of cytotoxicity in AML12 mouse hepatocytes. AML12 mouse hepatocyte viability, ATP luminescence; cells loaded with 100 µM oleic acid. AID 463219. 530 tested, under 10 active. shares compounds with Lipid droplet. cytotoxicity, % at 50 µM;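 active means cytotoxicity above 50% in each of four replicates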;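 further: compound exposure lasted overnight at 37 °C before the ATP read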
# VLA-4 allo CP: confirmation of allosteric modulators of human VLA-4 integrin; shares compounds with VLA-4 inh; U937 cells, HUTS-21 LIBS mAb binding, flow cytometry; LDV ligand present at threefold Kd; inhibition, % at 6.7 µM; 1,300 compounds, 2% hits; AID 2813; in the data active means inhibition above about 40%
# Numbers stand for hits; - = inactive; . = not tested or not shown; ! = not confirmed by another sample.
SMILES,proCasp7 act,Lipid droplet,proCasp3 act,GRK2 inh,VLA-4 inh,JMJD2C inh,VLA-4 allo CP,others
CN1C2CCC1CC(OC(=O)CCN1CCCC1)C2 (configuration not stated),-,-,-,-,-,-,.,
CN1C2CCC1C(C(=O)O)C(OC(=O)c1ccccc1)C2 (configuration not stated),-,.,-,-,-,.,-,
CCOC(=O)C1=C(NC(=S)NC(=O)c2ccccc2)c2ccccc2CC12CCCC2,.,-,.,.,.,-,.,
Cc1cc(Cl)ccc1OCC(=O)O,-,.,-,-,55.6,-,-,
CCOc1ccc(-n2c(O)c(C=Nc3ccc(N(CC)CC)cc3)c(=O)[nH]c2=O)cc1,-,-,-,-,-,-,.,
COC(=O)C1=C(c2cccc(Cl)c2)C[C@@H]2CC[C@H]1N2C(=O)N1CCCC1,-,.,-,-,-,-,.,
CN1[C@@H]2CC[C@H]1CC(OC(=O)C1C=Nc3ccccc31)C2 (some centres not stated),-,-,-,-,50.6,-,-,
CC1CC(OC(=O)c2ccccc2)CC(C)N1C (configuration not stated),-,-,-,-,-,-,.,
Cc1cc(C)cc(OCCOc2cccc(C=C3C(=O)NC(=O)NC3=O)c2)c1,-,-,-,-,-,67.7,.,
CCN(CC)c1ccc(N=Cc2c(O)n(-c3ccccc3)c(=O)[nH]c2=O)cc1,-,-,-,100.0,-,-,.,
O=c1[nH]c(=S)n(Cc2ccc(F)cc2)c(O)c1C=NCC1CCCO1 (configuration not stated),-,-,-,-,-,-,.,
Cc1cccc(CN2CCCN(Cc3ccc(Cl)cc3)S2(=O)=O)c1,-,-,-,-,-,-,-,
COc1ccc(C(=O)OC2C[C@H]3CC[C@@H](C2)N3O)cc1OC (some centres not stated),-,-,-,-,-,-,-,
Cc1cnc[nH]1,-,.,-,-,-,-,.,
O=C1NC(=O)N(Cc2ccccc2)C(=O)/C1=C/C=C/c1ccco1,-,-,-,-,-,57.6,.,
CC(C)OCCCNC(=O)c1c(N)n(CC2CCCO2)c2nc3ccccc3nc12 (configuration not stated),-,51.0,-,-,-,-,.,Lipid drop inh=-;AML12 tox img=-;AML12 tox ATP=-
O=C1NC(=S)N(c2ccccc2)C(=O)/C1=C/c1ccco1,-,-,-,43.0,-,-,.,
C[C@]12CCC(=O)C[C@@H]1CC[C@@H]1[C@@H]2CC[C@]2(C)[C@@H](O)CC[C@@H]12,-,.,-,-,-,.,.,
CC(=O)OC(C)(C)/C=C/C(=O)[C@](C)(O)[C@H]1[C@H](O)C[C@@]2(C)[C@@H]3CC=C4[C@H](C[C@H](O)C(=O)C4(C)C)[C@]3(C)C(=O)C[C@]12C,.,136.6,.,.,.,.,.,
O=C(O)COc1ccc(Cl)cc1Cl,-,.,-,-,-,-,.,
Cc1ccc(S(=O)(=O)N[C@@H](CCCCN)C(=O)CCl)cc1,-,.,-,-,52.7,-,-,
C[C@@H]1O[C@@H](O[C@@H]2C=C3CC[C@@H]4C(CC[C@]5(C)[C@@H](c6ccc(=O)oc6)CC[C@]45O)[C@@]3(C)CC2)[C@H](O)[C@H](O)[C@H]1O (some centres not stated),-,.,-,-,-,-,.,
CCOc1cccc(N2C(=O)/C(=C/c3ccco3)C(=O)NC2=S)c1,-,-,-,-,-,-,.,
NC(Cc1cc(O)c(O)cc1O)C(=O)O (configuration not stated),-,.,-,71.0,-,.,.,
c1ccc2c3c(ccc2c1)OCC1CONC31 (configuration not stated),-,.,-,-,-,82.3,.,
SMILES,proCasp7 act,Lipid droplet,proCasp3 act,GRK2 inh,VLA-4 inh,JMJD2C inh,VLA-4 allo CP,others
COC(=O)C1=C(c2ccc(OC)c(OC)c2)C[C@@H]2CC[C@H]1N2C(=O)NC1CCCCC1,-,.,-,-,-,-,.,
Cc1ccc(CN2CCCN(Cc3ccc(C)cc3)S2(=O)=O)cc1,-,-,-,-,-,-,.,
CCOC(=O)c1c(C)n(Cc2ccccc2)c2ccc(OCC(O)CNC(C)(C)C)cc12 (configuration not stated),-,.,-,-,-,-,.,
O=c1[nH]c(O)c(C=Nc2ccccc2[N+](=O)[O-])c(=O)[nH]1,-,-,-,58.0,-,-,.,
CNCC[C@@H](Oc1ccc(C(F)(F)F)cc1)c1ccccc1,-,.,-,-,-,-,.,
CCNC(=O)NNC(=O)C1CC(c2cccnc2)=NO1 (configuration not stated),-,-,-,-,-,-,.,
CC(OC(=O)c1cn(C)c2ccccc12)C(=O)N1CCCC1 (configuration not stated),-,.,-,-,-,-,.,
CN(C)[C@@H]1C(=O)C(C(N)=O)=C(O)[C@@]2(O)C(=O)C3=C(O)c4c(O)cccc4[C@@](C)(O)[C@H]3[C@H](O)[C@@H]12,-,-,-,57.0!,-,-,.,
c1ccc2c(c1)Nc1ccccc1S2,-,.,-,-,54.9,-,-,
O=C1CN(O)C(c2ccccc2)=c2cc(Cl)ccc2=N1,-,.,-,-,101.0,-,-,
Nc1cc(Cl)c2nonc2c1[N+](=O)[O-],-,112.8,-,-,49.6,-,-,Lipid drop inh=-;AML12 tox img=-
COC(=O)C1=C(c2ccccc2OCc2ccccc2)C[C@@H]2CC[C@H]1N2C(=O)NCCCOC(C)C,-,.,-,-,-,-,.,
O=c1[nH]c(=S)n(Cc2ccc(F)cc2)c(O)c1/C=N/N1CCCCC1,-,-,-,-,56.4,-,-,
Cc1ccc(S(=O)(=O)NCCC(=O)Nc2ccc(Cl)cc2C(=O)c2ccccc2)cc1,-,-,-,-,-,-,.,
CCN[C@@H](C)Cc1cccc(C(F)(F)F)c1,-,.,-,-,-,.,.,
COC(=O)C1C2CC[C@@H](CC1OC(=O)c1ccccc1)N2 (some centres not stated),-,.,-,-,-,.,-,
COc1ccc(CN2C(=O)NC(=O)/C(=C\c3ccco3)C2=O)cc1,-,.,-,-,-,-,.,
